Published values gathered from unrelated publications.
Lines come from different studies, so protocols differ.
PIK3C2B: Phosphatidylinositol 4-phosphate 3-kinase C2 domain-containing subunit beta (PIK3C2B, Homo sapiens, UniProt O00750)
KDM1A: Lysine-specific histone demethylase 1A (KDM1A, Homo sapiens, UniProt O60341)
TRIM24: Transcription intermediary factor 1-alpha (TRIM24, Homo sapiens, UniProt O15164)

COc1ccc([C@H]2c3[nH]c4ccccc4c3C[C@@H]3C(=O)N(C(C)(C)C)C(=O)N23)cc1OC — inhibition (cGMP-specific 3',5'-cyclic phosphodiesterase (PDE5A, Homo sapiens, UniProt O76074); enzyme activity, inhibitor, FP; 50 µM): 52%
NS(=O)(=O)c1ccc(Nc2nc(-c3ccc(F)cc3)c3ccccc3n2)cc1 — remaining binding (Bromodomain-containing protein 3, BD1 (BRD3, Homo sapiens, UniProt Q15059); binding, competition with immobilised ligand; 1 µM): 1%
Cc1ccc(C(=O)Nc2ccc(CN3CCN(C)CC3)c(C(F)(F)F)c2)cc1C#Cc1cnc2cccnn12 — remaining activity (PIK3C2B; enzyme activity, inhibitor; 23.5 nM): 90%
O=C(O)c1ccc(CN2CCC(CN[C@@H]3C[C@H]3c3ccccc3)CC2)cc1 — KI (inactivation) (KDM1A; enzyme activity, inhibitor): 2.14 µM
C[S+]([O-])c1ccc(-c2nc(-c3ccncc3)c(-c3ccc(F)cc3)[nH]2)cc1 (stereo not drawn) — ΔTm (TRIM24; thermal stability, DSF; 10 µM): 1.4 °C
CN1CCN(C(=O)[C@H](CCCN[C@@H]2C[C@H]2c2ccc(F)cc2)NC(=O)c2ccc(-n3ccnn3)cc2)CC1 — KI (inactivation) (KDM1A; enzyme activity, inhibitor): 1.19 µM
COc1cc2c(NC3CCN(C(C)C)CC3)nc(C3CCCCC3)nc2cc1OCCCN1CCCC1 — ΔTm (Histone-lysine N-methyltransferase EHMT1 (EHMT1, Homo sapiens, UniProt Q9H9B1); thermal stability, DSF; 100 µM): 8 °C
Cc1cnc(Nc2ccc(OCCN3CCCC3)cc2)nc1Nc1cccc(S(=O)(=O)NC(C)(C)C)c1 — ΔTm (Bromodomain-containing protein 3, BD2 (BRD3, Homo sapiens, UniProt Q15059); thermal stability, DSF; 10 µM): 3.4 °C
Cc1cc2c(cc1N1C(=O)c3cccc4c(Cl)ccc(c34)C1=O)n(C)c(=O)n2C — ΔTm (SP140L (Homo sapiens, UniProt Q9H930); thermal stability, DSF; 10 µM): -1.4 °C
Nc1ncnc2occ(-c3ccc(NC(=O)Nc4cc(C(F)(F)F)ccc4F)cc3)c12 — remaining activity (PIK3C2B; enzyme activity, inhibitor; 20 µM): 99%
Oc1ccc(-c2nc(-c3ccncc3)c(-c3ccc(F)cc3)[nH]2)cc1 — ΔTm (TRIM24; thermal stability, DSF; 10 µM): -0.23 °C
CC(=O)N[C@H](C(=O)N[C@H](C(=O)N[C@@H](Cc1ccccc1)C(=O)N[C@H](C(=O)N[C@@H](CO)C(=O)N[C@@H](Cc1c[nH]c2ccccc12)C(=O)N[C@@H](CCC(=O)O)C(=O)N[C@@H](CCC(=O)O)C(=O)N[C@@H](Cc1ccc(O)cc1)C(=O)N[C@@H](CC(C)C)C(=O)N[C@@H](CC(=O)O)C(=O)N[C@@H](Cc1c[nH]c2ccccc12)C(=O)N[C@H](C(N)=O)C(C)C)[C@@H](C)O)C(C)C)[C@@H](C)O — kon (Proprotein convertase subtilisin/kexin type 9 (PCSK9, Homo sapiens, UniProt Q8NBP7); binding, SPR): 260000 M⁻¹ s⁻¹
